Experimental data as given in ChEMBL document CHEMBL3124900, “Discovery and early clinical evaluation of BMS-605339, a potent and orally efficacious tripeptidic acylsulfonamide NS3 protease inhibitor for the treatment of hepatitis C virus infection” (J Med Chem, 2014).

Experiments:
Hepatitis C virus = experiment: Antiviral activity against Hepatitis C virus genotype 1b Con1 after 4 days by cell-based replicon assay; type: functional, organism-based, Hepacivirus hominis; details: isolate Con1, 96 h
[1] = Inhibition of Hepatitis C virus genotype 1a H77 recombinant NS3/4A protease expressed in Escherichia coli BL21 (DE3) cell using Ac-Asp-Glu-Asp(EDANS)-Glu-Glu-Abu[C(O)-O]-Ala-Ser-Lys(DABCYL)-NH2 as substrate by FRET assay; set-up: species or system Hepatitis C virus (isolate H77)
[2] = Cytotoxicity against human HuH7 cells; type: cell-based; details: Huh-7 cells
Liver = experiment: Drug uptake in intraduodenally dosed Sprague-Dawley rat liver measured per gm of tissue over 4 hrs by LC/MS/MS analysis; type: ADME, organism-based; details: in vivo, other
In short: (§1)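 Abbreviated rat screen: surgically prepared rats were dosed intraduodenally. Plasma was sampled over 4 h, and liver was collected at the 4 h end point. Plasma was precipitated with two volumes of ACN plus internal standard. Liver was weighed and homogenized in 2 volumes of 20% Hanks buffered salt solution/80% ACN. Both were quantified by LC/MS/MS.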

[3] = AUC in intraduodenally dosed Sprague-Dawley rat plasma measured over 4 hrs by LC/MS/MS analysis; type: ADME, organism-based; set-up: time < 4 hr, route intraduodenal; details: Sprague-Dawley, plasma; in short: as §1

SMILES | EC50 (Hepatitis C virus) | IC50 [1] | Drug uptake (Liver) | AUC at 4 h [3] | CC50 [2]
C=C[C@@H]1C[C@]1(NC(=O)[C@@H]1C[C@@H](Oc2cc(-c3ccccc3)nc3cc(OC)ccc23)CN1C(=O)[C@@H](NC(=O)OC(C)(C)C)C(C)(C)C)C(=O)NS(=O)(=O)C1CCCCC1 | 0.21 µM | 0.149 µM | – | – | –
C=C[C@@H]1C[C@]1(NC(=O)[C@@H]1C[C@@H](Oc2ccc3ccccc3n2)CN1C(=O)[C@@H](NC(=O)OC(C)(C)C)C(C)(C)C)C(=O)NS(=O)(=O)C1CC1 | 0.268 µM | 0.023 µM | 52094 ng | 279 nM·h | –
C=C[C@@H]1C[C@]1(NC(=O)[C@@H]1C[C@@H](Oc2nccc3cc(F)ccc23)CN1C(=O)[C@@H](NC(=O)OC(C)(C)C)C(C)(C)C)C(=O)NS(=O)(=O)C1CC1 | 0.117 µM | 0.087 µM | 69560 ng | 1460 nM·h | > 100 µM
C=C[C@@H]1C[C@]1(NC(=O)[C@@H]1C[C@@H](Oc2cc(-c3ccccc3)nc3cc(OC)ccc23)CN1C(=O)[C@@H](NC(=O)OC(C)(C)C)C(C)(C)C)C(=O)NS(=O)(=O)CC | 0.133 µM | 0.006 µM | – | – | –
C=C[C@@H]1C[C@]1(NC(=O)[C@@H]1C[C@@H](Oc2cc(-c3ccccc3)nc3cc(OC)ccc23)CN1C(=O)CNC(=O)OC(C)(C)C)C(=O)NS(=O)(=O)C1CC1 | 0.893 µM | 0.016 µM | – | – | –
C=C[C@@H]1C[C@]1(NC(=O)[C@@H]1C[C@H](Oc2nccc3cc(OC)ccc23)CN1C(=O)[C@@H](NC(=O)OC(C)(C)C)C(C)(C)C)C(=O)NS(=O)(=O)C1CC1 | – | 5 µM | 3058 ng | 250 nM·h | –
C=C[C@@H]1C[C@]1(NC(=O)[C@@H]1C[C@@H](Oc2nccc3cccc(C)c23)CN1C(=O)[C@@H](NC(=O)OC(C)(C)C)C(C)(C)C)C(=O)NS(=O)(=O)C1CC1 | 0.5 µM | 0.149 µM | – | – | > 100 µM
C=C[C@@H]1C[C@]1(NC(=O)[C@@H]1C[C@@H](Oc2ccnc(-c3ccccc3)c2)CN1C(=O)[C@@H](NC(=O)OC(C)(C)C)C(C)(C)C)C(=O)NS(=O)(=O)C1CC1 | 0.267 µM | 0.01 µM | 319 ng | – | –
C=C[C@@H]1C[C@]1(NC(=O)[C@@H]1C[C@@H](Oc2cc(-c3ccccc3)nc3cc(OC)ccc23)CN1C(=O)[C@@H](NC(=O)OC(C)(C)C)C(C)(C)C)C(=O)NS(C)(=O)=O | 0.6 µM | 0.036 µM | – | – | –
C=C[C@@H]1C[C@]1(NC(=O)[C@@H]1C[C@@H](Oc2cc(-c3ccccc3)nc3cc(OC)ccc23)CN1C(=O)[C@@H](NC(=O)OC(C)(C)C)C(C)(C)C)C(=O)NS(=O)(=O)C(C)C | 0.097 µM | 0.019 µM | – | – | –
C=C[C@@H]1C[C@]1(NC(=O)[C@@H]1C[C@@H](Oc2cc(-c3ccccc3)nc3cc(OC)ccc23)CN1C(=O)[C@@H](NC(=O)OC(C)(C)C)C(C)(C)C)C(=O)NS(=O)(=O)C1CCC1 | 0.029 µM | 0.007 µM | – | – | –
C=C[C@@H]1C[C@]1(NC(=O)[C@@H]1C[C@@H](Oc2ccncc2)CN1C(=O)[C@@H](NC(=O)OC(C)(C)C)C(C)(C)C)C(=O)NS(=O)(=O)C1CC1 | 25 µM | 0.084 µM | – | – | –
C=C[C@@H]1C[C@]1(NC(=O)[C@@H]1C[C@@H](Oc2cc(-c3ccccc3)nc3cc(OC)ccc23)CN1C(=O)[C@@H](NC(=O)OC(C)(C)C)C(C)(C)C)C(=O)NS(=O)(=O)c1ccccc1 | 0.02 µM | 0.008 µM | – | – | –
C=C[C@@H]1C[C@]1(NC(=O)[C@@H]1C[C@@H](Oc2ncc(Cl)c3ccccc23)CN1C(=O)[C@@H](NC(=O)OC(C)(C)C)C(C)(C)C)C(=O)NS(=O)(=O)C1CC1 | 0.041 µM | 0.008 µM | – | – | 45 µM
C=C[C@@H]1C[C@]1(NC(=O)[C@@H]1C[C@@H](Oc2nccc3cc(C(=O)N(C)C)ccc23)CN1C(=O)[C@@H](NC(=O)OC(C)(C)C)C(C)(C)C)C(=O)NS(=O)(=O)C1CC1 | 11 µM | 0.476 µM | – | – | > 100 µM
C=C[C@@H]1C[C@]1(NC(=O)[C@@H]1C[C@@H](Oc2nccc3c(F)cccc23)CN1C(=O)[C@@H](NC(=O)OC(C)(C)C)C(C)(C)C)C(=O)NS(=O)(=O)C1CC1 | 0.094 µM | 0.055 µM | – | – | > 100 µM
C=C[C@@H]1C[C@]1(NC(=O)[C@@H]1C[C@@H](Oc2nccc3ccc(C)cc23)CN1C(=O)[C@@H](NC(=O)OC(C)(C)C)C(C)(C)C)C(=O)NS(=O)(=O)C1CC1 | 0.1 µM | 0.007 µM | – | – | 86 µM
COc1ccc2c(O[C@@H]3C[C@@H](C(=O)NC4(C(=O)NS(=O)(=O)C5CC5)CC4)N(C(=O)[C@@H](NC(=O)OC(C)(C)C)C(C)(C)C)C3)cc(-c3ccccc3)nc2c1 | 0.437 µM | 0.012 µM | – | – | –
C=C[C@@H]1C[C@]1(NC(=O)[C@@H]1C[C@@H](Oc2nccc3cc(C(C)(C)C)ccc23)CN1C(=O)[C@@H](NC(=O)OC(C)(C)C)C(C)(C)C)C(=O)NS(=O)(=O)C1CC1 | 0.209 µM | 0.031 µM | – | – | 15 µM
C=C[C@@H]1C[C@]1(NC(=O)[C@@H]1C[C@@H](Oc2cc(-c3ccccc3)nc3cc(OC)ccc23)CN1C(=O)[C@@H](NC(=O)OC(C)(C)C)C(C)(C)C)C(=O)NS(=O)(=O)C1CCCC1 | 0.17 µM | 0.071 µM | – | – | –
C=C[C@@H]1C[C@]1(NC(=O)[C@@H]1C[C@@H](Oc2nccc3c(N4CCOCC4)cccc23)CN1C(=O)[C@@H](NC(=O)OC(C)(C)C)C(C)(C)C)C(=O)NS(=O)(=O)C1CC1 | 0.966 µM | 0.096 µM | – | – | > 100 µM
C=C[C@@H]1C[C@]1(NC(=O)[C@@H]1C[C@@H](Oc2cc(-c3ccccc3)nc3cc(OC)ccc23)CN1C(=O)[C@@H](N)C(C)(C)C)C(=O)NS(=O)(=O)C1CC1 | 0.86 µM | 0.03 µM | – | – | –
C=C[C@@H]1C[C@]1(NC(=O)[C@@H]1C[C@@H](Oc2nccc3cc(Cl)ccc23)CN1C(=O)[C@@H](NC(=O)OC(C)(C)C)C(C)(C)C)C(=O)NS(=O)(=O)C1CC1 | 0.833 µM | 0.036 µM | – | – | 44 µM

Now those with a lower IC50 [1], led by results:

EC50 (Hepatitis C virus) | IC50 [1] | Drug uptake (Liver) | AUC at 4 h [3] | SMILES | CC50 [2]
0.1 µM | 0.004 µM | – | – | C=C[C@@H]1C[C@]1(NC(=O)[C@@H]1C[C@@H](Oc2nccc3cc(C)ccc23)CN1C(=O)[C@@H](NC(=O)OC(C)(C)C)C(C)(C)C)C(=O)NS(=O)(=O)C1CC1 | 92 µM
0.586 µM | 0.004 µM | – | – | C=C[C@@H]1C[C@]1(NC(=O)[C@@H]1C[C@@H](Oc2nccc3cc(C#N)ccc23)CN1C(=O)[C@@H](NC(=O)OC(C)(C)C)C(C)(C)C)C(=O)NS(=O)(=O)C1CC1 | > 100 µM
0.018 µM | 0.002 µM | 2319 ng | 110 nM·h | C=C[C@@H]1C[C@]1(NC(=O)[C@@H]1C[C@@H](Oc2ncnc3cc(OC)ccc23)CN1C(=O)[C@@H](NC(=O)OC(C)(C)C)C(C)(C)C)C(=O)NS(=O)(=O)C1CC1 | > 100 µM
0.042 µM | 0.002 µM | 1205 ng | 380 nM·h | C=C[C@@H]1C[C@]1(NC(=O)[C@@H]1C[C@@H](Oc2cncc3cc(OC)ccc23)CN1C(=O)[C@@H](NC(=O)OC(C)(C)C)C(C)(C)C)C(=O)NS(=O)(=O)C1CC1 | > 100 µM
0.004 µM | 0.001 µM | 72910 ng | 1110 nM·h | C=C[C@@H]1C[C@]1(NC(=O)[C@@H]1C[C@@H](Oc2nc(-c3ccccc3)cc3cc(OC)ccc23)CN1C(=O)[C@@H](NC(=O)OC(C)(C)C)C(C)(C)C)C(=O)NS(=O)(=O)C1CC1 | 13 µM
0.032 µM | 0.001 µM | 156 ng | 9 nM·h | C=C[C@@H]1C[C@]1(NC(=O)[C@@H]1C[C@@H](Oc2cc(-c3ccccc3)nc3cc(OC)ccc23)CN1C(=O)[C@@H](NC(=O)OC)C(C)(C)C)C(=O)NS(=O)(=O)C1CC1 | –
0.05 µM | 0.001 µM | 97240 ng | 200 nM·h | C=C[C@@H]1C[C@]1(NC(=O)[C@@H]1C[C@@H](Oc2ncc(C)c3ccccc23)CN1C(=O)[C@@H](NC(=O)OC(C)(C)C)C(C)(C)C)C(=O)NS(=O)(=O)C1CC1 | 71 µM
0.064 µM | 0.004 µM | – | – | C=C[C@@H]1C[C@]1(NC(=O)[C@@H]1C[C@@H](Oc2nccc3cc(-n4cccn4)ccc23)CN1C(=O)[C@@H](NC(=O)OC(C)(C)C)C(C)(C)C)C(=O)NS(=O)(=O)C1CC1 | 94 µM
0.04 µM | 0.005 µM | 160300 ng | 6360 nM·h | C=C[C@@H]1C[C@]1(NC(=O)[C@@H]1C[C@@H](Oc2nccc3c(C)cccc23)CN1C(=O)[C@@H](NC(=O)OC(C)(C)C)C(C)(C)C)C(=O)NS(=O)(=O)C1CC1 | 89 µM
0.012 µM | 0.003 µM | 14630 ng | 1830 nM·h | C=C[C@@H]1C[C@]1(NC(=O)[C@@H]1C[C@@H](Oc2nccc3cc(OCC)ccc23)CN1C(=O)[C@@H](NC(=O)OC(C)(C)C)C(C)(C)C)C(=O)NS(=O)(=O)C1CC1 | 74 µM
0.026 µM | 0.005 µM | 620 ng | 15 nM·h | C=C[C@@H]1C[C@]1(NC(=O)[C@@H]1C[C@@H](Oc2ccnc3cc(OC)ccc23)CN1C(=O)[C@@H](NC(=O)OC(C)(C)C)C(C)(C)C)C(=O)NS(=O)(=O)C1CC1 | –
0.067 µM | 0.003 µM | – | – | C=C[C@@H]1C[C@]1(NC(=O)[C@@H]1C[C@@H](Oc2nccc3cc(O)ccc23)CN1C(=O)[C@@H](NC(=O)OC(C)(C)C)C(C)(C)C)C(=O)NS(=O)(=O)C1CC1 | > 100 µM
0.009 µM | 0.003 µM | – | – | C=C[C@@H]1C[C@]1(NC(=O)[C@@H]1C[C@@H](Oc2nc(-c3ccccc3)cc3ccccc23)CN1C(=O)[C@@H](NC(=O)OC(C)(C)C)C(C)(C)C)C(=O)NS(=O)(=O)C1CC1 | 12 µM
